Reference: ChEMBL document CHEMBL1250448, “Inhibitor hijacking of Akt activation” (Nat Chem Biol, 2009)
The source made the active and inactive calls. The rule behind the calls is not given here.

How the values were obtained:
[1] = target: RAC-alpha serine/threonine-protein kinase (Homo sapiens, UniProt P31749); assay: Induction of AKT1 Ser473 phosphorylation expressed in IGF1-stimulated HEK293 cells treated 20 mins before IGF1 stimulation by immunoblotting; format: cell-based
Outline: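 HEK293 cells (not transfected), serum-starved overnight, then given inhibitor for 20 min before 50 ng/ml IGF-1 for a further 10 min. Cells detached in ice-cold Ca/Mg-free PBS with 0.04% EDTA and lysed in Tris pH 7.5 Triton buffer with protease/phosphatase inhibitors. Lysates cleared at 14000 g, protein equalised by Bradford, and pThr308, pSer473 and GSK3β pSer9 read by immunoblot with ECL.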

[2] = target: Casein kinase I isoform epsilon (Homo sapiens) (UniProt P49674); assay: Inhibition of CSNK1E at 1 uM in presence of 10 uM ATP by Select Screen kinase assay relative to untreated control
[3] = target: Serine/threonine-protein kinase PAK 3 (Homo sapiens) (UniProt O75914); assay: Inhibition of PAK3 at 1 uM in presence of 10 uM ATP by Select Screen kinase assay relative to untreated control
[4] = target: Serine/threonine-protein kinase Nek2 (Homo sapiens) (UniProt P51955); assay: Inhibition of NEK2 at 1 uM in presence of 10 uM ATP by Select Screen kinase assay relative to untreated control
[5] = target: Glycogen synthase kinase-3 beta (Homo sapiens) (UniProt P49841); assay: Inhibition of GSK3B at 1 uM in presence of 10 uM ATP by Select Screen kinase assay relative to untreated control
Outline: (§1)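 Part of a 220-kinase panel of purified kinases, each tested with compound at 1 μM. Percent inhibition was measured in the Invitrogen SelectScreen profiling assay.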

[6] = target: Ribosomal protein S6 kinase alpha-2 (Homo sapiens) (UniProt Q15349); assay: Inhibition of RPS6KA2 at 1 uM in presence of 10 uM ATP by Select Screen kinase assay relative to untreated control
[7] = target: RAC-gamma serine/threonine-protein kinase (Homo sapiens) (UniProt Q9Y243); assay: Inhibition of AKT3 at 1 uM in presence of 10 uM ATP by Select Screen kinase assay relative to untreated control
Outline: (§2)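 Single-point screen at 1 μM against a panel of 220 purified kinases, run by Invitrogen staff as a SelectScreen profiling service. Read-out is percent inhibition of kinase activity.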

[8] = system: Tyrosine-protein kinase ABL1 (Homo sapiens), P00519 [G250E]; assay: Inhibition of ABL1 G250E mutant at 1 uM in presence of 10 uM ATP by Select Screen kinase assay relative to untreated control; outline: as §2
[9] = target: Tyrosine-protein kinase JAK2 (Homo sapiens) (UniProt O60674); assay: Inhibition of JAK2 JH1 JH2 domain at 1 uM in presence of 100 uM ATP by Select Screen kinase assay relative to untreated control
Outline: (§3)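 Single-concentration profiling at 1 μM against a panel of 220 purified kinases, run as an outsourced SelectScreen kinase profiling service. Activity is expressed as percent inhibition.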

[10] = target: Serine/threonine-protein kinase MRCK beta (Homo sapiens) (UniProt Q9Y5S2); assay: Inhibition of CDC42 binding protein beta at 1 uM in presence of 10 uM ATP by Select Screen kinase assay relative to untreated control; outline: as §2
[11] = target: SRSF protein kinase 3 (Homo sapiens) (UniProt Q9UPE1); assay: Inhibition of STK23 at 1 uM in presence of 10 uM ATP by Select Screen kinase assay relative to untreated control
Outline: (§4)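 Commercial SelectScreen profiling panel of 220 purified kinases. Each kinase was tested at a single inhibitor concentration of 1 μM, and activity was expressed as percent inhibition.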

[12] = target: Muscle, skeletal receptor tyrosine-protein kinase (Homo sapiens) (UniProt O15146); assay: Inhibition of MUSK at 1 uM in presence of 100 uM ATP by Select Screen kinase assay relative to untreated control
[13] = target: cAMP-dependent protein kinase catalytic subunit alpha (Homo sapiens) (UniProt P17612); assay: Inhibition of PRKACA (PKA) at 1 uM in presence of 10 uM ATP by Select Screen kinase assay relative to untreated control
[14] = target: Serine/threonine-protein kinase Sgk1 (Homo sapiens) (UniProt O00141); assay: Inhibition of SGK at 1 uM in presence of 10 uM ATP by Select Screen kinase assay relative to untreated control
[15] = target: Mitogen-activated protein kinase 11 (Homo sapiens) (UniProt Q15759); assay: Inhibition of MAPK11 at 1 uM in presence of 100 uM ATP by Select Screen kinase assay relative to untreated control
[16] = target: Mitogen-activated protein kinase kinase kinase kinase 4 (Homo sapiens) (UniProt O95819); assay: Inhibition of MAP4K4 at 1 uM in presence of 10 uM ATP by Select Screen kinase assay relative to untreated control
[17] = target: Dual specificity protein kinase CLK1 (Homo sapiens) (UniProt P49759); assay: Inhibition of CLK1 at 1 uM in presence of 100 uM ATP by Select Screen kinase assay relative to untreated control; outline: as §1
[18] = target: Tyrosine-protein kinase JAK2 (Homo sapiens) (UniProt O60674); assay: Inhibition of JAK2 at 1 uM in presence of 10 uM ATP by Select Screen kinase assay relative to untreated control; outline: as §3
[19] = target: Serine/threonine-protein kinase D2 (Homo sapiens) (UniProt Q9BZL6); assay: Inhibition of PRKD2 at 1 uM in presence of 10 uM ATP by Select Screen kinase assay relative to untreated control
[20] = system: Proto-oncogene tyrosine-protein kinase receptor Ret (Homo sapiens), P07949 [V804L]; assay: Inhibition of RET V804L mutant at 1 uM in presence of 10 uM ATP by Select Screen kinase assay relative to untreated control; outline: as §4
[21] = target: Cyclin-dependent kinase 2/cyclin A (Homo sapiens) (UniProt P24941+P20248+P78396); assay: Inhibition of CDK2/cyclin A at 1 uM in presence of 10 uM ATP by Select Screen kinase assay relative to untreated control; format: protein-complex assay; outline: as §2
[22] = target: Ribosomal protein S6 kinase alpha-4 (Homo sapiens) (UniProt O75676); assay: Inhibition of RPS6KA4 at 1 uM in presence of 10 uM ATP by Select Screen kinase assay relative to untreated control
[23] = target: Calcium/calmodulin-dependent protein kinase type IV (Homo sapiens) (UniProt Q16566); assay: Inhibition of CAMK4 at 1 uM in presence of 10 uM ATP by Select Screen kinase assay relative to untreated control; outline: as §2
[24] = target: Receptor-type tyrosine-protein kinase FLT3 (Homo sapiens) (UniProt P36888); assay: Inhibition of FLT3 at 1 uM in presence of 10 uM ATP by Select Screen kinase assay relative to untreated control; outline: as §3
[25] = target: Tyrosine-protein kinase JAK3 (Homo sapiens) (UniProt P52333); assay: Inhibition of JAK3 at 1 uM in presence of 10 uM ATP by Select Screen kinase assay relative to untreated control; outline: as §3
[26] = target: Serine/threonine-protein kinase Sgk2 (Homo sapiens) (UniProt Q9HBY8); assay: Inhibition of SGK2 at 1 uM in presence of 10 uM ATP by Select Screen kinase assay relative to untreated control; outline: as §4

Tyrosine-protein kinase JAK2 (Homo sapiens), sequence (O60674 whole entry, the tested form may be a part): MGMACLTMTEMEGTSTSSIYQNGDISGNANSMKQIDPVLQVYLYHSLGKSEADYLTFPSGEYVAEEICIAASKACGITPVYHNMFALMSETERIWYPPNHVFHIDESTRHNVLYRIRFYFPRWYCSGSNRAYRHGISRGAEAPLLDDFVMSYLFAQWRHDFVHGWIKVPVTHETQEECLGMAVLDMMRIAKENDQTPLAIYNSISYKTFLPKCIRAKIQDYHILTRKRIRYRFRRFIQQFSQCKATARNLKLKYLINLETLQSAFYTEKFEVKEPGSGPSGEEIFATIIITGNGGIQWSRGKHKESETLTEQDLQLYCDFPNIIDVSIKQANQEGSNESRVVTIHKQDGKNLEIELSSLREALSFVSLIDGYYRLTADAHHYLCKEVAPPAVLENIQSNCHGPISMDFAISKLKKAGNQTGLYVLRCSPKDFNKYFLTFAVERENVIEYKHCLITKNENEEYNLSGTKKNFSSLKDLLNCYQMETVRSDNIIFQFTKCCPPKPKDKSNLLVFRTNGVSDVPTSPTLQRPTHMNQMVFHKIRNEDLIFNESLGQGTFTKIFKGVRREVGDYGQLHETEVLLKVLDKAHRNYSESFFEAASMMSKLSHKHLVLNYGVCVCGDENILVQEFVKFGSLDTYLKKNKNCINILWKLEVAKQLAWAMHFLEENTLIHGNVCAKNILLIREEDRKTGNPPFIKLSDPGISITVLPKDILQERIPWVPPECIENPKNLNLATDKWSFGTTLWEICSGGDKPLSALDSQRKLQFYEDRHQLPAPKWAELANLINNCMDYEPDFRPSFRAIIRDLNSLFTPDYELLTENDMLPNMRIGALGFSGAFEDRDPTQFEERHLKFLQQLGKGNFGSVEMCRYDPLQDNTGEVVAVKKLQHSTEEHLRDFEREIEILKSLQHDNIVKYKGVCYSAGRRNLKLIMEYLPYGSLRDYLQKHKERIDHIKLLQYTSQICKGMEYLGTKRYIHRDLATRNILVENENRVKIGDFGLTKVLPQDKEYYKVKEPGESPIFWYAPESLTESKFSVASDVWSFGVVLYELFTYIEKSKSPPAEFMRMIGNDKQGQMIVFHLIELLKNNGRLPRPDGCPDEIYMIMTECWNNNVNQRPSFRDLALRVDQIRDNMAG
Proto-oncogene tyrosine-protein kinase receptor Ret (Homo sapiens), P07949 [V804L], sequence (P07949 whole entry V804L): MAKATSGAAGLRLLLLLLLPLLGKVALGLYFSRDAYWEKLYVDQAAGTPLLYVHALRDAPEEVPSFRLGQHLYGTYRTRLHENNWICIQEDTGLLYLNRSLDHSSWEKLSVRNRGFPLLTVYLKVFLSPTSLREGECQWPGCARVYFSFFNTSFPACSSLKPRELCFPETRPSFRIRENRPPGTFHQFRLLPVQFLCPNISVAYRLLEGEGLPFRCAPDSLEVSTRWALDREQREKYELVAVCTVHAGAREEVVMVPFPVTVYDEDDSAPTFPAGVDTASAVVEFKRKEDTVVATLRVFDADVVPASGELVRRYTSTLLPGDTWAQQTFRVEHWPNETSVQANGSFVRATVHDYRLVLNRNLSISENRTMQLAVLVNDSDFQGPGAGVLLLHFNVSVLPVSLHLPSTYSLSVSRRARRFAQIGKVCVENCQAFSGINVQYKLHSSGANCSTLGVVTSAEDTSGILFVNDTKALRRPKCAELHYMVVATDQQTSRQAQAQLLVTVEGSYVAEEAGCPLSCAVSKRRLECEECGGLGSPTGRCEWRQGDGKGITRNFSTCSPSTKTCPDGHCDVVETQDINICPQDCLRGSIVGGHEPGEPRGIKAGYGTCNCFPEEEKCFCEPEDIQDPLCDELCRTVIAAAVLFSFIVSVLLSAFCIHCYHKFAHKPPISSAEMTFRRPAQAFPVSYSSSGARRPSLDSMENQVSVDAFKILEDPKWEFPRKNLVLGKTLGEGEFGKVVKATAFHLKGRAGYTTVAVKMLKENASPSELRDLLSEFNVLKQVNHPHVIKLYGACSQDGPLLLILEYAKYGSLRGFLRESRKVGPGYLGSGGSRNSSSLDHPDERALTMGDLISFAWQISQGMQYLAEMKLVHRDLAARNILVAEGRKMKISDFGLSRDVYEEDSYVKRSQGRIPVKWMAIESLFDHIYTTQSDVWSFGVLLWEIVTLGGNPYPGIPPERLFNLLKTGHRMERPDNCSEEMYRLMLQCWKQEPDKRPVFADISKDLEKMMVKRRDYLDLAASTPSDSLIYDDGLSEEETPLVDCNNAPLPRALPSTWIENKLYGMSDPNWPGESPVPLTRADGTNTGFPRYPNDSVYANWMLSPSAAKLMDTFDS
Receptor-type tyrosine-protein kinase FLT3 (Homo sapiens), sequence (P36888 whole entry): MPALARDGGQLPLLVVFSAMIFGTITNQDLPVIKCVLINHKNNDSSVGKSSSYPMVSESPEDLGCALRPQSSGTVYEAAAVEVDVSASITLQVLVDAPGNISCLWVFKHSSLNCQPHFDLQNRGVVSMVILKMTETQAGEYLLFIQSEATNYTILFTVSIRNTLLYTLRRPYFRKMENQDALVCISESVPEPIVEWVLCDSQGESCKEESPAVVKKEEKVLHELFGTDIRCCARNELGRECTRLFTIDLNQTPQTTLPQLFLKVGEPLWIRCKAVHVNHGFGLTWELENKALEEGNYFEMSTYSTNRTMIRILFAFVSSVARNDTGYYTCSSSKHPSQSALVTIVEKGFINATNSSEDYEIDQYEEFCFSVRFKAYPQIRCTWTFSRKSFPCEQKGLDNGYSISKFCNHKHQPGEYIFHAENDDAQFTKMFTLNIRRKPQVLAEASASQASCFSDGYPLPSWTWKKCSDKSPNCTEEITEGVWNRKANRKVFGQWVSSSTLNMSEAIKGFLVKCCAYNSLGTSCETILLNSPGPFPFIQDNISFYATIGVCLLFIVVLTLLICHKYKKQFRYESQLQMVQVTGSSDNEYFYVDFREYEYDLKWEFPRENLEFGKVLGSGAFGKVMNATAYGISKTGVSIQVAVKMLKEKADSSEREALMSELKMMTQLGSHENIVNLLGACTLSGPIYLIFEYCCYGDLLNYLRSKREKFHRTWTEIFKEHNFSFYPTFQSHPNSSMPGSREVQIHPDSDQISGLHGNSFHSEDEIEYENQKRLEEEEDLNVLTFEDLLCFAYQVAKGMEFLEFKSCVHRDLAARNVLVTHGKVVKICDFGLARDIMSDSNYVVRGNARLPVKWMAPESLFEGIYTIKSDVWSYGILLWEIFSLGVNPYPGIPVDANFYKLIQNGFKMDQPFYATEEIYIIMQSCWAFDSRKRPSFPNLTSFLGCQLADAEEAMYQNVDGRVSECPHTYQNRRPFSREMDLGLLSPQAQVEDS
Muscle, skeletal receptor tyrosine-protein kinase (Homo sapiens), sequence (O15146 whole entry): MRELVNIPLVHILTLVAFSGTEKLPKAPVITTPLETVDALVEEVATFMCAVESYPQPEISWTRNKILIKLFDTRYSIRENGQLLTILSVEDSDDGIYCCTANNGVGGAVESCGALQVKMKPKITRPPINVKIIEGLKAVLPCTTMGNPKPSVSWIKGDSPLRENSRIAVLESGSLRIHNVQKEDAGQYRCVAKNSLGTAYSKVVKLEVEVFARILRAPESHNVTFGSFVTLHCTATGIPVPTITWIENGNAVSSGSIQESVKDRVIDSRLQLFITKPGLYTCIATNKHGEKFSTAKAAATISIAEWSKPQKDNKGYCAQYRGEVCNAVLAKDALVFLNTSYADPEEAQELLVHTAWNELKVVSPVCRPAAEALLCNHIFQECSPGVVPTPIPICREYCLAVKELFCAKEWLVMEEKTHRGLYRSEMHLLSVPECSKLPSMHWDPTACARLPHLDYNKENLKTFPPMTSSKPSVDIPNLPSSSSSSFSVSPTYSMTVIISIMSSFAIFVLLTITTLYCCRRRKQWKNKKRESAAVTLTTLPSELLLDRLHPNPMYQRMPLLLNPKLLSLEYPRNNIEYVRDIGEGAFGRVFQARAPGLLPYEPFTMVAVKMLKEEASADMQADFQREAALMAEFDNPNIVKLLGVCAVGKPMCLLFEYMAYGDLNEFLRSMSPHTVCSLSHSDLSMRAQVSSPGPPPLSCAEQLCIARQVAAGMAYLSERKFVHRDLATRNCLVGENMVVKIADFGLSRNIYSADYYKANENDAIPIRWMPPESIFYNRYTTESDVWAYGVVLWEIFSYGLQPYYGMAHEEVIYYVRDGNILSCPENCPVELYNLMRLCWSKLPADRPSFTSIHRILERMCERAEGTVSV
Serine/threonine-protein kinase PAK 3 (Homo sapiens), sequence (O75914 whole entry, looked up): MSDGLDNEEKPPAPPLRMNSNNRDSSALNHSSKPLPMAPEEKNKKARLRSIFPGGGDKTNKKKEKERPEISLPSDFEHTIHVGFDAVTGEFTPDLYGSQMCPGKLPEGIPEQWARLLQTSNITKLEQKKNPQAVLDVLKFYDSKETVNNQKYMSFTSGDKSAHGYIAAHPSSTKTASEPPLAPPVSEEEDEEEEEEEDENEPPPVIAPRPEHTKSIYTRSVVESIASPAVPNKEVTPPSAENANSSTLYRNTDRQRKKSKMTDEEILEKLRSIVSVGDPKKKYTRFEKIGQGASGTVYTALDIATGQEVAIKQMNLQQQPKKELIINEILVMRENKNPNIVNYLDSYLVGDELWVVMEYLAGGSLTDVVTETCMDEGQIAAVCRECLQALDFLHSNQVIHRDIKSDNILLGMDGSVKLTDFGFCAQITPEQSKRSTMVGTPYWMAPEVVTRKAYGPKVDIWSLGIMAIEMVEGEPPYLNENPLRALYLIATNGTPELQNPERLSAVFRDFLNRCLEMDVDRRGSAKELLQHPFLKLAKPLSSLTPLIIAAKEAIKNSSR
Glycogen synthase kinase-3 beta (Homo sapiens), sequence (P49841 whole entry, looked up): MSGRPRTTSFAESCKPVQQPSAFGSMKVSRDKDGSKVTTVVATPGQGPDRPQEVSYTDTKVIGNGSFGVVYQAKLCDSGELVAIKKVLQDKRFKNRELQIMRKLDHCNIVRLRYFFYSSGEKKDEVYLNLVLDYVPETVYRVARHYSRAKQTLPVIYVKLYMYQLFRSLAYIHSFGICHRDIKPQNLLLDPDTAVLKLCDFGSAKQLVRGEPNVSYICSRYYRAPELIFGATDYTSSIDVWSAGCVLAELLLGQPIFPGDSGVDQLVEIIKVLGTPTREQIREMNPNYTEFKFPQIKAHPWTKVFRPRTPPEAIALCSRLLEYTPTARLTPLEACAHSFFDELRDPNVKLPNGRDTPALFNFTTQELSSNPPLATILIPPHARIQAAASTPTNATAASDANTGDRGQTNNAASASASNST

inhibition [4]	inhibition [5]	inhibition [6]	inhibition [7]	inhibition [8]	inhibition [9]	inhibition [10]	inhibition [11]	inhibition [12]	inhibition [13]	inhibition [14]	inhibition [15]	inhibition [16]	inhibition [17]	inhibition [18]	inhibition [19]	inhibition [20]	SMILES	Activity [1]	inhibition [2]	inhibition [3]	other results
–	–	–	–	–	–	–	–	–	–	–	–	–	–	–	–	–	CCCc1cc(-c2cncc(OC[C@@H](N)Cc3c[nH]c4ccccc34)c2)cc2c(C)n[nH]c12	inactive	–	–	–
–	–	–	–	–	–	–	–	–	–	–	–	–	–	–	–	–	Cc1n[nH]c2ccc(-c3cncc(OC[C@@H](N)Cc4c[nH]c5ccccc45)c3)cc12	Active	42%	45%	–
33%	69%	63%	3%	18%	97%	14%	6%	76%	28%	53%	6%	39%	30%	74%	76%	93%	O=C(NCCCNc1nc(Nc2cccc(NC(=O)N3CCCC3)c2)ncc1I)c1cccs1	–	–	-2%	inhibition [21]: 84%; inhibition [22]: 75%; inhibition [23]: 8%; inhibition [24]: 95%; inhibition [25]: 89%; inhibition [26]: 25%
21%	67%	55%	17%	7%	0%	3%	3%	19%	48%	13%	4%	73%	74%	-9%	4%	66%	COc1ccccc1N1CCN(c2ncnc3[nH]nc(Br)c23)CC1	–	23%	–	inhibition [21]: 2%; inhibition [22]: 90%; inhibition [23]: 0%; inhibition [24]: 60%; inhibition [25]: -1%; inhibition [26]: 10%
